MrgX1 ag = agonists of human MrgX1 receptor; MrgX1-HEK293 cells, Fluo-4 calcium fluorescence, agonist mode; stronger effect = higher value; B-score at 10 µM; 310,000 tested, 0.44% active; AID 588627;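 active = calcium response B-score plate-corrected fluorescence ratio at least 3 library SD, with starting fluorescence B-score inside 5 SD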
Target sequence (Q96LB2 whole entry, looked up): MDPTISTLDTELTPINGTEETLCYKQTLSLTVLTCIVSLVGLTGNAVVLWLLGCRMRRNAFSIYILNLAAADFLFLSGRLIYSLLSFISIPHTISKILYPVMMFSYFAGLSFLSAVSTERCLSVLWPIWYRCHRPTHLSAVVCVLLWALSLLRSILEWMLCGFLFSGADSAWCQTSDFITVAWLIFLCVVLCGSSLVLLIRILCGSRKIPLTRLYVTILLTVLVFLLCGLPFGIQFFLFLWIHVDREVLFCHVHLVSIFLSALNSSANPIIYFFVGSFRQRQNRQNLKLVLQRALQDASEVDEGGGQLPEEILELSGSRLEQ
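Assay system: MrgX1-expressing HEK293 cells / Amount: fifteen thousand cells per well / Doses: test compound in the initial addition of three / Timing: cells plated overnight, dye loaded 0.5 h 37 °C, 0.5 h room temperature / Technique: kinetic calcium dye fluorescence, Fluo-4 NW / Control set: positive and negative controls per plate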
MrgX1 PAM = human MrgX1 positive allosteric modulation, primary screen. B-score at 10 µM. MrgX1-HEK293, Fluo-4 calcium flux, FDSS; stronger effect = higher value. 310,000 tested, 0.63% active. Q96LB2;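 active = plate-corrected calcium response at least 3 library SD above typical, normal starting fluorescence, not activating the receptor alone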;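 note: compound read alongside a low EC10 to EC30 dose of BAM8-22 agonist; peak minus trough fluorescence over baseline measured at the second addition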
MrgX1 antag = human MrgX1 receptor antagonism, primary screen | Q96LB2 | MRGX1-HEK293 calcium flux, Fluo-4, BAM8-22 antagonism; stronger effect = lower value | B-score at 10 µM | 310,000 tested, 1.3% active | AID 588676;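 active = calcium-response B-score plate-corrected more than 3 library SD below zero, starting fluorescence within 5 deviations, no agonist response on first addition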;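 note: peak minus trough fluorescence over baseline after final BAM8-22 challenge near maximal dose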
RGS4 pot = RGS4 potentiation or activation. AID 463111. B-score at 10 µM. 310,000 tested, 0.92% active. HEK293 M3R/inducible RGS4, carbachol calcium flux Fluo4; stronger effect = lower value;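 active = B-score of the integrated calcium signal more than 4 SD below the library mean, with starting fluorescence not abnormally high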;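 note: negative B-score means reduced calcium response which marks RGS4 activation or potentiation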
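Test system: HEK293 cells with stable M3R and inducible RGS4; also added: carbachol at ECmax as muscarinic agonist stimulus; schedule: dye loading 30 min 37 °C, buffer rest 30 min RT; technique: kinetic calcium fluorescence imaging with Fluo4-AM dye, 2 µM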
RGS4 inh = human RGS4 inhibition; P49798; HEK293 M3R/RGS4 inducible, Fluo-4 calcium flux; stronger effect = higher value; triggered by carbachol at its EC20; B-score at 10 µM; 310,000 tested, 0.45% active; AID 463165;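 active = B-score, a plate-corrected calcium signal, over three deviations above library mean, with baseline fluorescence within five deviations of library mean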;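 note: RGS4 expression induced by doxycycline in cells with stable M3 receptor; B-score is computed from the integrated fluorescence ratio over baseline after carbachol; higher B-score means a larger calcium signal and so more RGS4 inhibition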
Target sequence (P49798 whole entry, looked up): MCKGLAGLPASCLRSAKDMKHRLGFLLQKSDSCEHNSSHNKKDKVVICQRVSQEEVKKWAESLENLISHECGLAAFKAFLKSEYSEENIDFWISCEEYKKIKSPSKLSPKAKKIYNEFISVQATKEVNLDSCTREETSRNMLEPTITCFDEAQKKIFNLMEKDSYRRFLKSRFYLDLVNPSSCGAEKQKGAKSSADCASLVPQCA
MrgX1 antag conf = human MrgX1 receptor antagonism, re-confirmation screen | 2,300 tested, 19% active | remaining BAM8-22 calcium response % of control (stronger effect = lower value), % at 10 µM | MrgX1-HEK293, BAM8-22 calcium flux, Fluo-4; stronger effect = lower value | AID 602420 | shares compounds with MrgX1 antag;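 active = remaining agonist calcium response no higher than 100% minus 3 SD of agonist-only control wells, with starting fluorescence near control levels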;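 note: agonist BAM8-22 given at a near maximal EC90 to ECmax level; peak minus minimum fluorescence divided by baseline after agonist addition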
HEK293 Ca flux = counter-screen for MrgX1 antagonists: effect in parental HEK293 cells | shares compounds with MrgX1 antag | Fluo-4 calcium fluorescence, FDSS | fluorescence ratio F(max-min)/F0 at 10 µM | 4,000 tested, 2% active;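 active = duplicate-averaged calcium fluorescence ratio at least three times the standard deviation of buffer wells, a nonspecific response in parental cells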
HEK293 Ca counter = activity in parental HEK293 cells without MrgX1; shares compounds with MrgX1 antag; parental HEK293 calcium flux, Fluo-4 fluorescence ratio; stronger effect = higher value; fluorescence ratio F(max-min)/F0 at 10 µM; 4,000 tested, 0.4% active; AID 624114;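 active = calcium fluorescence ratio, averaged over duplicates, at least 3 SD of the buffer-well ratio, meaning a nonspecific response in receptor-free cells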;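 note: untransfected parental HEK293 lacking MrgX1 used as counterscreen for MrgX1 allosteric activators; fluorescence change taken during the second addition on a kinetic imager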
HEK293 Ca cntr2 = MrgX1 activator counter-screen hit in parental HEK293 cells; shares compounds with MrgX1 antag; Fluo-4 calcium fluorescence (FDSS); stronger effect = higher value; fluorescence ratio F(max-min)/F0 at 10 µM; 4,000 tested, 8.7% active;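 active = calcium fluorescence ratio at least three times the spread of buffer wells, meaning a non-specific response in parental cells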
* = called active by the depositor; i = inactive; · = no result given; ! = not active in a repeat. In the library only some 3.5% were active in any assay of this set; here they are far more common.

SMILES | MrgX1 ag | MrgX1 PAM | MrgX1 antag | RGS4 pot | RGS4 inh | MrgX1 antag conf | HEK293 Ca flux | HEK293 Ca counter | HEK293 Ca cntr2
CCn1cc(/C=c2/sc3n(c2=O)C2c4ccccc4OC(C)(N=3)C2C(=O)OC)c(C)n1 (stereo not drawn) | i | i | i | i | i | · | · | · | ·
CC(C)CNC(=O)c1c(N)n(Cc2ccc3c(c2)OCO3)c2nc3ccccc3nc12 | i | i | -6* | i | i | i | i | i | 54*
COc1ccc(-n2c(/C=C/c3ccc(O)c(OC)c3)nc3ccccc3c2=O)cc1 | i | i | i | i | i | · | · | · | ·
CCc1ccccc1NC(=O)CNC1CCCCC1 | i | i | i | i | i | · | · | · | ·
CC(=O)Nc1cc(C(=O)N2CCC3(CC2)OCCO3)ccc1Sc1ccc(F)cc1 | i | i | i | i | i | · | · | · | ·
CN(C)c1ccc(/C=C/C=C2/C(=O)NC(=O)N(c3ccccc3)C2=O)cc1 | · | · | · | i | i | · | · | · | ·
COC(=O)CSC1=NN1c1cc(C)nc(N)n1 | i | i | i | i | i | · | · | · | ·
COC(=O)C1=C(c2ccc(S(C)(=O)=O)cc2)C[C@@H]2CC[C@H]1N2C(=O)NCC1CC1 | i | i | -9.4* | i | i | i | i | i | i
N#CCCn1cc(C(=O)O)c(-c2cccc([N+](=O)[O-])c2)n1 | i | i | i | i | i | · | · | · | ·
CC(C)(C)c1ccc(O)c(CN2CCN(c3ccccc3)CC2)c1 | i | i | -9.3* | i | i | i | i | i | i
ClC1C(Cl)C(Cl)C(Cl)C(Cl)C1Cl (stereo not drawn) | i | i | -6.9*! | · | · | i | i | i | i
NC(CC(=O)O)C1CCCCC1 (stereo not drawn) | i | i | -7* | i | i | i | i | i | i
Cc1sc2ncnc(N3CCC(C(=O)Nc4ccc(C#N)c(Cl)c4)CC3)c2c1C | i | i | -5.8* | i | i | i | i | i | i
CN1CC(C(=O)c2cccs2)C(c2ccc(Cl)cc2)C1 (stereo not drawn) | i | i | i | i | i | · | · | · | ·
Cc1c(OC(=O)N(C)C)ccc2c1O/C(=C\c1ccco1)C2=O | i | i | i | i | i | · | · | · | ·
COC(=O)c1ccc(NC(=O)CSc2nc3ccc(N4C(=O)C5C6C=CC(C6)C5C4=O)cc3s2)cc1 (stereo not drawn) | i | i | -7.4* | i | i | 55%* | i | i | i
COc1cccc(-n2c(/C=C/c3ccc(O)c(O)c3)nc3ccccc3c2=O)c1 | i | i | -5.7* | i | i | i | i | i | i
C=CCOC(=O)C1=C(C)OC(N)=C(C#N)[C@@]12C(=O)N(CC(N)=O)c1ccccc12 | i | i | -5.7* | i | i | i | i | i | i
[O-][n+]1onc2c1CCC1N(O)CCC21O (stereo not drawn) | i | i | i | i | i | · | · | · | ·
O=C(O)C1CN2CCC1CC2 (stereo not drawn) | i | i | -8* | i | i | i | i | i | i
CN1CC2([N+](=O)[O-])CC=C(Cl)C([N+](=O)[O-])(C1)C2 (stereo not drawn) | i | i | i | i | i | · | · | · | ·
COc1ccc(C(=O)Oc2cccc3cccnc23)cc1S(=O)(=O)N1CCOCC1 | i | i | -6* | i | i | i | i | i | i

Compound activity: PubChem BioAssay, Johns Hopkins Ion Channel Center
